Screening data as filed in PubChem.
Pf Dd2 inh: P. falciparum Dd2 growth inhibitors, primary screen, SYBR Green fluorescence, single dose replicates. 72 h; hits give low values. activity change, % at 10 µM. hit rate 2.3% among 94,000. AID 1159554, 2015; in the data active = activity change below about -80%; inconclusive = no clear call, values can overlap the other calls
KDM4C inh: inhibitors of GASC-1 (KDM4C) histone demethylase, primary screen, biochemical, single concentration HTS | AID 720574, 2013 | Lysine-specific demethylase 4C (Homo sapiens), Q9H3R0 | GST-KDM4C 2-372, H3K9me3 peptide, LANCE TR-FRET | hit rate 0.15% among 96,000 | inhibition, % at 12.5 µM;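 active = mean replicate inhibition above about 25%, with at least 55% of replicates also reaching it, limit read from the data, passing the limit was not always enough; inconclusive = only one of those two conditions met; inactive = neither condition met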
Target sequence (Q9H3R0 2-372 limits assumed): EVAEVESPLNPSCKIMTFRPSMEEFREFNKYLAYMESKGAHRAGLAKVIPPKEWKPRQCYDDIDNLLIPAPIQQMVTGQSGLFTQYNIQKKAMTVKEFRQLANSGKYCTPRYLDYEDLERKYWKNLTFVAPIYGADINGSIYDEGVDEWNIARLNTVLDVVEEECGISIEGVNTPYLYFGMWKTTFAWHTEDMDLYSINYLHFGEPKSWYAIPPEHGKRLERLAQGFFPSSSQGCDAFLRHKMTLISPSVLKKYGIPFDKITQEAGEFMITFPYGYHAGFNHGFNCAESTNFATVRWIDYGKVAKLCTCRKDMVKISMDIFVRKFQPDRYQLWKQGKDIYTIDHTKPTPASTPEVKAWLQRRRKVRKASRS
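Material: N-terminal GST-fused human GASC-1 (KDM4C) fragment, residues 2-372. Input: 10 nM enzyme. Incubation: enzyme reaction 30 min, then detection 60 min, both room temperature. Doses: one test concentration per compound. Read-out basis: inhibition from TR-FRET ratio decrease. Detection: LANCE TR-FRET, excitation 340 nm, emissions 618 and 671 nm.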
IDH1 R132H inh: inhibitors of IDH1 R132H reductase, primary screen, biochemical, plate reader, single point; Isocitrate dehydrogenase [NADP] cytoplasmic (Homo sapiens), O75874; diaphorase/resazurin fluorescence, 60 min; inhibition, % at 10 µM; hit rate 0.18% among 70,000; in the data active = inhibition above about 34%; inconclusive = no clear call, values can overlap the other calls; inactive = below about 11%;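 also: 0% = DMSO and 100% = no enzyme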
T cruzi growth-1: T. cruzi intracellular proliferation inhibitors, primary screen, cell-based, beta-gal Tulahuen parasites, NIH3T3 host, luminescence | T. cruzi beta-gal in NIH3T3, GalScreen luminescence, 90 h | inhibition, % at 8.34 µM | hit rate 5.9% among 77,000 | AID 624255, 2012;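 active = mean inhibition above about 93%, with at least 55% of replicates each passing it, limit read from the data, passing the limit was not always enough; inconclusive = only one of those two conditions holds; inactive = neither condition holds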
T cruzi growth-2: T. cruzi intracellular proliferation inhibitors, confirmation, cell-based, NIH3T3 host, beta-gal parasite, luminescence, cherry-pick; shares compounds with T cruzi growth-1; T. cruzi beta-gal in NIH3T3, GalScreen luminescence, 90 h; inhibition, % at 8.35 µM; hit rate 72% among 5,600; AID 651739, 2012;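 active = mean replicate inhibition above about 95% and at least 55% of replicates individually reaching it, limit read from the data; inconclusive = only one of the two criteria is met; inactive = neither criterion is met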
T cruzi growth-3: inhibitors of intracellular T. cruzi replication, confirmation, NIH3T3 host cells, beta-gal parasites, cherry-pick, set 2; shares compounds with T cruzi growth-1; T. cruzi beta-gal in NIH3T3, GalScreen luminescence, 90 h; inhibition, % at 2.09 µM; hit rate 21% among 5,600;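 active = mean inhibition above about 95%, with at least 55% of replicates also reaching it, limit read from the data; inconclusive = meets just one of the two conditions; inactive = meets neither condition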;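 also: plate controls were neutral control median for no effect and positive control median for full effect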
NIH3T3 tox: cytotoxicity in mouse NIH/3T3 fibroblasts, confirmation, cytotoxicity control for T. cruzi proliferation inhibitor project, cell-based, cherry-pick, single point; shares compounds with T cruzi growth-1; NIH/3T3 viability, CellTiter-Glo ATP luminescence, 90 h; cytotoxicity (signal decrease), % at 8.35 µM; hit rate 14% among 5,600; AID 651742, 2012;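 active = mean signal decrease across replicates above about 35% based on untreated-well scatter, with enough replicates individually passing, limit read from the data; inconclusive = no rule stated though some were filed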;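 also: 0% = median of neutral control wells and 100% = median of positive control wells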
3T3 cytotox 2: NIH/3T3 fibroblast cytotoxicity, confirmation, cytotoxicity control, cell-based, cherry-pick, single point, set 2 | shares compounds with T cruzi growth-1 | NIH/3T3 viability, CellTiter-Glo ATP luminescence, 90 h | inhibition, % at 24.9 µM | hit rate 56% among 5,600;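 active = mean loss of cell viability signal at or above a set limit, and enough replicates individually reaching it; inconclusive = meets only the mean limit or only the replicate share; inactive = meets neither condition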;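 also: 0% = median of neutral control wells and 100% = median of positive control wells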
Starred values were filed as active, the others as inactive; ? = inconclusive; / = no result given; ! = not confirmed by another sample. Hits are enriched below; roughly 5.8% of the tested compounds scored in any of these assays.

SMILES	Pf Dd2 inh	KDM4C inh	IDH1 R132H inh	T cruzi growth-1	T cruzi growth-2	T cruzi growth-3	NIH3T3 tox	3T3 cytotox 2
COc1ccc(CN(C)C[C@@H]2OCCCC[C@H](C)Oc3ccc(NC(=O)Nc4ccc(F)cc4)cc3C(=O)N([C@@H](C)CO)C[C@@H]2C)cc1	?	1	/	73	/	/	/	/
O=C(c1cnccn1)N1CC(=O)N2[C@@H](CO)[C@H](c3ccc(C#CCc4ccccc4)cc3)[C@@H]2C1	-88*	1	/	/	/	/	/	/
C[C@@H]1CN([C@@H](C)CO)S(=O)(=O)c2ccc(C#Cc3ccccn3)cc2O[C@@H]1CN(C)Cc1ccccc1	-33	-5	-1	108*	109*	86	43*	21
CCCC#Cc1ccc([C@@H]2[C@@H](C#N)N(C(=O)C3CCCCC3)[C@@H]2CO)cc1	9	0	/	103*	100*	91	2	14
c1cncc(-c2ccc(C3[C@@H]4CN(Cc5nccs5)C[C@H]3N4)cc2)c1 (some centres not stated)	-88*!	2	/	/	/	/	/	/
COCCNC(=O)C[C@@H]1C[C@H]2c3cc(NC(=O)Nc4ccc(C(F)(F)F)cc4)ccc3O[C@H]2[C@H](CO)O1	-68	0	0	123*	42	-2	-14	-2
Cc1cccc(S(=O)(=O)N2CCCCN3[C@H](C2)[C@@H](c2ccc(C#C[C@H](C)O)cc2)[C@@H]3CO)c1	-6	0	/	101*	102*	66	65*	27*
C[C@@H]1CCCCO[C@@H](CN(C)Cc2ccc(C(F)(F)F)cc2)[C@H](C)CN([C@@H](C)CO)C(=O)c2cc(NC(=O)C3CCCCC3)ccc2O1	-43	-1	2	114*	102*	112*	10	15
C[C@@H]1CN([C@H](C)CO)C(=O)c2c(c3ccccc3n2C)-c2ccccc2CO[C@H]1CN(C)C	28	1	-3	106*	86	-26	-7	14
C[C@H]1CCCCO[C@H](CN(C)C)[C@@H](C)CN([C@@H](C)CO)C(=O)c2cc(NC(=O)CCCCCC(=O)Nc3ccccc3N)ccc2O1	41	-1	/	97*	102*	17	8	17
N#C[C@H]1[C@H](c2ccc(C#Cc3ccccc3F)cc2)[C@H](CO)N1C(=O)C1CC1	-9	-2	/	50	/	/	/	/
C[C@H](CO)N1C[C@H](C)[C@H](CN(C)S(=O)(=O)c2ccc(Cl)cc2)Oc2c(NC(=O)CCCCCC(=O)Nc3ccccc3N)cccc2C1=O	-81*	-2	/	106*	114*	77	21	8
OC[C@@H]1[C@@H](c2ccc(-c3ccccc3)cc2)[C@H]2CN(CCC(F)(F)F)CCCCN12	-72	1	/	85	/	/	/	/
COc1ccc(NC(=O)Nc2ccc3c(c2)C(=O)N([C@H](C)CO)C[C@@H](C)[C@H](CN(C)Cc2ccccc2)OCCCC[C@H](C)O3)cc1	-51	0	1	93	/	/	/	/
Cc1ccc(S(=O)(=O)Nc2ccc3c(c2)C(=O)N([C@@H](C)CO)C[C@@H](C)[C@H](CN(C)S(=O)(=O)c2ccc(F)cc2)OCCCC[C@H](C)O3)cc1	-36	0	-1	121*	110*	41	2	2
CCCC#Cc1ccc2c(c1)O[C@@H](CN(C)S(C)(=O)=O)[C@@H](C)CN([C@@H](C)CO)S2(=O)=O	-1	-1	-2	101*	?	?	32	58*
C[C@@H]1CN([C@H](C)CO)C(=O)Cc2cc(NS(=O)(=O)c3ccc(Cl)cc3)ccc2O[C@H]1CN(C)Cc1ccc(C(=O)Nc2ccccc2N)cc1	-41	-1	/	/	/	/	/	/
C[C@@H]1CN([C@@H](C)CO)S(=O)(=O)c2ccc(C#CC3CC3)cc2O[C@@H]1CN(C)C(=O)Nc1cc(F)ccc1F	-14	-3	/	103*	114*	79	29	28*
C[C@@H]1CCCCO[C@@H](CN(C)C)[C@@H](C)CN([C@H](C)CO)C(=O)c2cc(NC(=O)CCCCCC(=O)Nc3ccccc3N)ccc2O1	25	8	/	/	/	/	/	/
O=C(C[C@@H]1C=C[C@@H](NC(=O)C2CCC2)[C@H](CO)O1)NCCCN1CCOCC1	23	-1	0	21	/	/	/	/
CNC[C@@H]1Oc2cc(C#Cc3ccccc3)ccc2S(=O)(=O)N([C@@H](C)CO)C[C@H]1C	-70	-2	-1	/	/	/	/	/
NC(=O)CSCC(=O)Nc1ccc(Br)cc1	/	/	1	/	/	/	/	/
C[C@@H]1CN([C@H](C)CO)S(=O)(=O)c2ccc(-c3ccncc3)cc2O[C@H]1CN(C)C(=O)c1cccc(F)c1	-41	-1	0	113*	84	78	2	47*
C[C@H]1CCCCO[C@H](CN(C)C(=O)Nc2ccc(C(F)(F)F)cc2)[C@@H](C)CN([C@@H](C)CO)C(=O)c2cc(N(C)C)ccc2O1	-8	0	/	99*	100*	48	-28	-6
C[C@@H]1CN([C@@H](C)CO)C(=O)c2c(c3ccccc3n2C)-c2ccccc2CO[C@@H]1CN(C)S(=O)(=O)c1ccsc1	-33	-2	3	62	/	/	/	/
CCNC(=O)Nc1ccc2c(c1)C(=O)N(C)[C@H]1CC[C@@H](CC(=O)NCC3CCCCC3)O[C@@H]1CO2	-14	0	/	-10	/	/	/	/
CN1c2ccc(Br)cc2[C@H]2[C@H](CCN2S(=O)(=O)c2cccc(F)c2)[C@H]1CO	30	0	/	?	97*	55	-11	27
O=C(c1cccc(F)c1)N1CC[C@H]2[C@H](CO)Nc3ccc(-c4cccc(F)c4)cc3[C@H]21	5	0	/	26	/	/	/	/
COc1ccc(-c2cnc3c(c2)C(=O)N([C@H](C)CO)C[C@H](C)[C@H](CN(C)Cc2ccc(C(=O)O)cc2)O3)cc1	22	0	0	-93	/	/	/	/
